In the library only some 3.5% were active in any assay of this set; here they are far more common.
RGS4 act: RGS4 potentiators or activators, primary screen, cell-based, HEK293 M3R inducible RGS4, calcium flux | 0.92% of 310,000 active | B-score at 10 µM | carbachol calcium flux Fluo4; hits give low values | AID 463111, 2010;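 active means B-score of the integrated calcium signal more than 4 SD below the library mean, with starting fluorescence not abnormally high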;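 further: negative B-score means reduced calcium response which marks RGS4 activation or potentiation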
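test system = HEK293 cells with stable M3R and inducible RGS4 | schedule = recording 10 s baseline at 1 Hz, 100 s post-agonist | technique = Fluo4-AM (2 µM) calcium-flux fluorescence, kinetic read | measure = Agonist-evoked peak-minus-minimum fluorescence over baseline, integrated ratio, B score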
RGS4 block: RGS4 inhibitors, primary screen, cell-based, HEK293 M3R inducible RGS4, calcium flux; Regulator of G-protein signaling 4 (Homo sapiens), P49798; Fluo-4 calcium flux; hits give high values; triggered by carbachol at its EC20; B-score at 10 µM; 0.45% of 310,000 active; AID 463165, 2010;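 active means B-score, a plate-corrected calcium signal, over three deviations above library mean, with baseline fluorescence within five deviations of library mean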;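 further: RGS4 expression induced by doxycycline in cells with stable M3 receptor; B-score is computed from the integrated fluorescence ratio over baseline after carbachol; higher B-score means a larger calcium signal and so more RGS4 inhibition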
Target sequence (P49798 whole entry, looked up): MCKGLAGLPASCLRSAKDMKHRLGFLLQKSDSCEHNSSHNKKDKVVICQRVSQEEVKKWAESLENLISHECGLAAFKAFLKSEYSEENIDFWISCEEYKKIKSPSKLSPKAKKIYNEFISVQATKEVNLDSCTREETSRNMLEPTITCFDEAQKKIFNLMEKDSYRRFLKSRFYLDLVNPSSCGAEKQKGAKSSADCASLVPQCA
MrgX1 allo act: positive allosteric modulators of MrgX1, primary screen, HEK293 cells, Fluo-4 calcium flux; Mas-related G-protein coupled receptor member X1 (Homo sapiens), Q96LB2; FDSS; hits give high values; B-score at 10 µM; 0.63% of 310,000 active; AID 588675, 2011;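 active means plate-corrected calcium response at least 3 library SD above typical, normal starting fluorescence, not activating the receptor alone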;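 further: compound read alongside a low EC10 to EC30 dose of BAM8-22 agonist; peak minus trough fluorescence over baseline measured at the second addition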
Target sequence (Q96LB2 whole entry, looked up): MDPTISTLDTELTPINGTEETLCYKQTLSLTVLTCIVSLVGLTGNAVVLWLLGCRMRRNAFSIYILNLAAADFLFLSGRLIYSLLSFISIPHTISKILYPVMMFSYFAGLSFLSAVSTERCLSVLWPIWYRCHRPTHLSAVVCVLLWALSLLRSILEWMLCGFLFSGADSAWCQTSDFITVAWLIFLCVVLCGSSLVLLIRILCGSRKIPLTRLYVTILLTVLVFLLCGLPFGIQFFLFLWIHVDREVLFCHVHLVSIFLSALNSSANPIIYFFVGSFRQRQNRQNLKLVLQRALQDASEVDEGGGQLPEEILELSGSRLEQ
MrgX1 ag: agonists of human MrgX1 receptor, primary screen, HEK293 cells, Fluo-4 calcium flux; Mas-related G-protein coupled receptor member X1 (Homo sapiens), Q96LB2; Fluo-4 calcium fluorescence, agonist mode; hits give high values; B-score at 10 µM; 0.44% of 310,000 active; AID 588627, 2011;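 active means calcium response B-score plate-corrected fluorescence ratio at least 3 library SD, with starting fluorescence B-score inside 5 SD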
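Assay system: MrgX1-expressing HEK293 cells / Amount: fifteen thousand cells per well / Doses: test compound in the initial addition of three / Timing: cells plated overnight, dye loaded 0.5 h 37 °C, 0.5 h room temperature / Technique: kinetic calcium dye fluorescence, Fluo-4 NW / Control set: positive and negative controls per plate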
MrgX1 antag: antagonists of human MrgX1 receptor, primary screen, HEK293 cells, Fluo-4 calcium flux; Mas-related G-protein coupled receptor member X1 (Homo sapiens), Q96LB2; BAM8-22 antagonism; hits give low values; B-score at 10 µM; 1.3% of 310,000 active; AID 588676, 2011;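 active means calcium-response B-score plate-corrected more than 3 library SD below zero, starting fluorescence within 5 deviations, no agonist response on first addition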;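 further: peak minus trough fluorescence over baseline after final BAM8-22 challenge near maximal dose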
Active calls of the source: *; i = inactive; x = not tested or not shown.

SMILES	RGS4 act	RGS4 block	MrgX1 allo act	MrgX1 ag	MrgX1 antag
COc1ccc(C(=O)NNC(=S)NC(=O)c2cc(-c3ccccc3)nc3ccccc23)cc1	i	i	i	i	-6.82*
O=C(CCN1C(=O)C2CC=CCC2C1=O)Nc1cc(C(F)(F)F)ccc1N1CCCC1 (stereo unspecified)	i	i	i	i	i
Cc1noc(NS(=O)(=O)c2ccc(NC(=O)c3ccc(N4C(=O)c5ccccc5C4=O)cc3)cc2)c1C	i	i	i	i	i
N#C/C(=C\c1ccc2c(c1)OCO2)C(N)=S	i	i	7.48*	i	i
COCCN(C(=O)Nc1ccc(OC)cc1)c1nc2ccccc2s1	i	i	i	i	i
CC1=NNC(=O)C1C(c1ccc(Cl)cc1)C(C#N)C#N (stereo unspecified)	i	i	i	i	i
O=C(NCCCN1CCOCC1)C(=O)N/N=C/c1c2ccccc2cc2ccccc12	-9.24*	i	i	i	i
COc1cccc2c1C(=O)C=C(C)C2=O	-7.14*	i	i	i	-7.71*
COc1cc(/C=N/NC(=S)NCCN2CCOCC2)ccc1O	i	i	i	i	i
O=C(/C=C/c1ccccc1)Nc1cccc(C(=O)O)c1	i	i	i	i	-5.64*
Cc1cc(Br)ccc1NC(=S)NCCc1ccccc1	i	i	i	i	i
O=C1N/C(=C\c2ccc(O)cc2)C(=O)c2ccccc21	i	i	i	40.3*	i
O=C(O)c1cccc(N2C(=O)c3ccc(Oc4ccc(Cl)cc4)cc3C2=O)c1	i	i	i	i	i
O=C(N/N=C/c1cn(-c2ccccc2)nc1-c1cccs1)c1ccc(Cl)cc1	-6.95*	i	i	i	i
CCOC(=O)c1ccc(NC(=O)N2CCN(c3ccccn3)CC2)cc1	-7.14*	i	i	i	i
Cc1ccc(N2C(=O)CSC2c2cccnc2)c(Cl)c1 (stereo unspecified)	i	i	i	i	i
COc1ccc(NN=Nc2nc3c([nH]2)c(=O)n(C)c(=O)n3C)cc1	i	i	i	i	i
O=C(COC(=O)c1n[nH]c2ccccc12)c1cccc(Br)c1	i	i	i	i	-5.45*
COC(=O)c1ccc(CC(=O)c2nc3ccccc3s2)cc1	i	i	i	i	i
Cc1ccc2c(c1)C=CC(C)(C)S2=O (stereo unspecified)	i	i	i	i	i
CCN(NC(=O)C(O)(c1ccc(F)cc1)c1ccc(F)cc1)C(=O)c1ccccc1	i	i	i	i	-5.84*
CCN(Cc1ccccc1)S(=O)(=O)c1cc2[nH]c(=O)c(=O)[nH]c2cc1C	i	i	i	i	i
COc1ccc(OC)c(NC(=O)Cc2coc3ccc(C)cc23)c1	i	i	i	i	i
O=C(/C=C/c1cccs1)NC(=S)NNC(=O)c1ccccc1O	i	i	i	62.6*	i
CC(C)(C)[C@H]1C=C(C(=O)Nc2ccccc2)O[C@@H](OCCCCO)C1	i	i	i	i	i
SMILES	RGS4 act	RGS4 block	MrgX1 allo act	MrgX1 ag	MrgX1 antag
C=CCN1C(=O)/C(=C/c2ccsc2)SC1=S	i	i	i	i	i
Cc1ccccc1Cn1ccc(NC(=O)CCSc2nc(-c3ccco3)cc(C(F)(F)F)n2)n1	i	i	i	i	i
COc1ccc(N(C)C(=O)c2ccc3c(Cl)c4c(nc3c2)CCCC4)c(OC)c1	-7.08*	i	i	i	i
c1ccc(CN2CCN(CCOCCOc3ccc4c(c3)CCC4)CC2)cc1	i	i	i	i	-5.6*
Fc1ccc(C2CCNCC2COc2ccc3c(c2)OCO3)cc1 (stereo unspecified)	-8.75*	i	i	i	i
N/C(=N\OC(=O)C1CCCCC1)c1ccncc1	i	i	i	i	-4.52*
Oc1cccc(-c2nc3ccccc3s2)c1	i	i	i	i	i
CCOC(=O)c1ccc(NC(=O)c2nc[nH]c2C(=O)N2CCC(C)CC2)cc1	i	i	i	i	i
Cc1ccc(NC(=O)CN(C)C(=O)c2ccc(NC(=O)CC3SC(N4CCCC4)=NC3=O)cc2)cc1 (stereo unspecified)	i	i	i	i	-9.62*
Cc1nn(-c2ccccc2)c(N)c1Sc1cccc([N+](=O)[O-])c1	i	i	i	i	i
Cc1noc(NS(=O)(=O)c2ccc(NC(=O)c3nn(-c4ccc(F)cc4)ccc3=O)cc2)c1C	i	i	i	i	i
COC(=O)c1ccc2c(c1)C(=O)/C(=C/c1ccc(O)cc1)O2	i	i	i	i	-5.31*
CCOCCCNC(=O)C(Cc1ccccc1)NS(=O)(=O)c1ccc2c(c1)c(=O)n(C)c(=O)n2C (stereo unspecified)	i	i	i	i	-5.78*
COc1ccc(CN2CCNC(=O)C2CC(=O)N(C)CCC2CCOCC2)c(OC)c1 (stereo unspecified)	i	i	i	i	i
CCOC(=O)c1c(-c2cccs2)csc1NC(C)=O	i	i	i	i	i
CCOC(=O)c1c(NC(=O)c2nn(CC)cc2Br)sc2c1CCCCC2	-6.97*	i	i	i	i
CCn1cc([N+](=O)[O-])nc1C	i	i	i	i	-7.54*
O=C(CN1CCN(Cc2ccc(F)cc2Cl)CC1)NCc1ccccc1	i	i	i	i	i
CN(C)CCCN1c2ccccc2CCc2ccccc21	x	x	i	i	i
CC(=O)Nc1cccc(NC(=O)CSc2nc3c(=O)n(C)c(=O)n(C)c3n2C)c1	i	i	i	i	i
Cc1ccc(-c2nc3cnccn3c2Nc2ccc3c(c2)OCO3)o1	i	i	i	i	i

Compound activity as filed in PubChem BioAssay.
